Source: PMC9476207 (ACS Omega, 2022)

How the values were obtained:
Assay in all cases: NCI-60 single-dose antiproliferative screen
Assay type in all cases: cell-based
CCRF-CEM = conditions: Homo sapiens, 48 h, read-out: growth percent
Outline: (§1)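 NCI-60 protocol. Lines were grown in RPMI 1640 with 5% FBS and 2 mM L-glutamine, plated and incubated 24 h at 37 °C; time-zero plates were TCA-fixed. The test compound was dissolved in DMSO, diluted in medium with 50 μg/mL gentamicin and given once at a final 10^-5 M (DMSO control) for 48 h. Cells were fixed with cold TCA (1 h, 4 °C) and stained with 0.4% SRB in 1% acetic acid for 10 min. Dye was dissolved in 10 mM Trizma base and read at 515 nm. Growth percent was calculated from time-zero, test and control ODs.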

MOLT-4 = conditions: Homo sapiens, MOLT-4, 48 h, read-out: growth percent
Outline: as §1

RPMI-8226 = conditions: Homo sapiens, RPMI-8226, 48 h, read-out: growth percent
Outline: as §1

SR = conditions: Homo sapiens, 48 h, read-out: growth percent
Outline: (§2)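 Cells grown in RPMI 1640 with 5% FBS and 2 mM L-glutamine, plated and held 24 h at 37 °C; time-zero plates TCA-fixed. DMSO stocks were diluted in gentamicin-containing medium to a final 10^-5 M, with a DMSO-only control. Exposure 48 h, 5% CO2. Adherent cells TCA-fixed 1 h at 4 °C, stained with 0.4% SRB, solubilised in 10 mM Trizma base, read at 515 nm. Growth percent derived from ODtzero, ODtest and ODctrl.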

A549/ATCC = conditions: Homo sapiens, A549, 48 h, read-out: growth percent
Outline: as §1

HOP-62 = conditions: Homo sapiens, HOP-62, 48 h, read-out: growth percent
Outline: as §1

NCI-H226 = conditions: Homo sapiens, NCI-H226, 48 h, read-out: growth percent
Outline: as §1

NCI-H23 = conditions: Homo sapiens, NCI-H23, 48 h, read-out: growth percent
Outline: as §1

NCI-H322M = conditions: Homo sapiens, 48 h, read-out: growth percent
Outline: as §1

NCI-H460 = conditions: Homo sapiens, NCI-H460, 48 h, read-out: growth percent
Outline: as §1

NCI-H522 = conditions: Homo sapiens, NCI-H522, 48 h, read-out: growth percent
Outline: as §1

COLO205 = conditions: Homo sapiens, COLO 205, 48 h, read-out: growth percent
Outline: as §1

HCC-2998 = conditions: Homo sapiens, HCC 2998, 48 h, read-out: growth percent
Outline: as §1

HT29 = conditions: Homo sapiens, HT-29, 48 h, read-out: growth percent
Outline: as §1

KM12 = conditions: Homo sapiens, KM12, 48 h, read-out: growth percent
Outline: as §1

SW-620 = conditions: Homo sapiens, SW-620, 48 h, read-out: growth percent
Outline: as §2

SF-268 = conditions: Homo sapiens, SF-268, 48 h, read-out: growth percent
Outline: as §1

SF-295 = conditions: Homo sapiens, SF-295, 48 h, read-out: growth percent
Outline: as §1

SF-539 = conditions: Homo sapiens, SF-539, 48 h, read-out: growth percent
Outline: as §2

SNB-19 = conditions: Homo sapiens, SNB-19, 48 h, read-out: growth percent
Outline: as §2

MDA-MB-435 = conditions: Homo sapiens, MDA-MB-435, 48 h, read-out: growth percent
Outline: as §1

SK-MEL-2 = conditions: Homo sapiens, SK-MEL-2, 48 h, read-out: growth percent
Outline: as §2

UACC-257 = conditions: Homo sapiens, UACC-257, 48 h, read-out: growth percent
Outline: as §2

UACC-62 = conditions: Homo sapiens, UACC-62, 48 h, read-out: growth percent
Outline: as §2

IGROV1 = conditions: Homo sapiens, IGROV-1, 48 h, read-out: growth percent
Outline: as §1

SK-OV-3 = conditions: Homo sapiens, SK-OV-3, 48 h, read-out: growth percent
Outline: as §2

CAKI-1 = conditions: Homo sapiens, CAKI-1, 48 h, read-out: growth percent
Outline: as §1

RXF 393 = conditions: Homo sapiens, RXF 393, 48 h, read-out: growth percent
Outline: as §1

SN12C = conditions: Homo sapiens, 48 h, read-out: growth percent
Outline: as §2

TK-10 = conditions: Homo sapiens, TK-10, 48 h, read-out: growth percent
Outline: as §2

UO-31 = conditions: Homo sapiens, UO-31, 48 h, read-out: growth percent
Outline: as §2

DU-145 = conditions: Homo sapiens, DU-145, 48 h, read-out: growth percent
Outline: as §1

MCF-7 = conditions: Homo sapiens, MCF7, 48 h, read-out: growth percent
Outline: as §1

HS 578T = conditions: Homo sapiens, 48 h, read-out: growth percent
Outline: as §1

T-47D = conditions: Homo sapiens, T47D, 48 h, read-out: growth percent
Outline: as §2

MDA-MB-468 = conditions: Homo sapiens, MDA-MB-468, 48 h, read-out: growth percent
Outline: as §1

## COc1cc(CNC(=O)C[C@H](C)CCC=C(C)C)ccc1OCc1cn(-c2ccc(Cl)cc2)nn1 [18b, (R)-N-(4-((1-(4-Chlorophenyl)-1H-1,2,3-triazol-4-yl)methoxy)-3-methoxybenzyl)-3,7-dimethyloct-6-enamide]
CCRF-CEM
  activity at 10 µM: 92.9%
MOLT-4
  activity at 10 µM: 71.7%
RPMI-8226
  activity at 10 µM: 75.3%
SR
  activity at 10 µM: 65.8%
A549/ATCC
  activity at 10 µM: 57.1%
HOP-62
  activity at 10 µM: 61.5%
NCI-H226
  activity at 10 µM: 63.8%
NCI-H23
  activity at 10 µM: 64.9%
NCI-H322M
  activity at 10 µM: 83.5%
NCI-H460
  activity at 10 µM: 65%
NCI-H522
  activity at 10 µM: 62.9%
COLO205
  activity at 10 µM: 91.1%
HCC-2998
  activity at 10 µM: 75.9%
HT29
  activity at 10 µM: 79.6%
KM12
  activity at 10 µM: 87.7%
SW-620
  activity at 10 µM: 76.8%
SF-268
  activity at 10 µM: 95.4%
SF-295
  activity at 10 µM: 55.5%
SF-539
  activity at 10 µM: 67.7%
SNB-19
  activity at 10 µM: 78.6%
MDA-MB-435
  activity at 10 µM: 84.9%
SK-MEL-2
  activity at 10 µM: 83.6%
UACC-257
  activity at 10 µM: 85.5%
UACC-62
  activity at 10 µM: 65.7%
IGROV1
  activity at 10 µM: 80.2%
SK-OV-3
  activity at 10 µM: 72.1%
CAKI-1
  activity at 10 µM: 45.9%
RXF 393
  activity at 10 µM: 56.1%
SN12C
  activity at 10 µM: 67.7%
TK-10
  activity at 10 µM: 95.6%
UO-31
  activity at 10 µM: 62.5%
DU-145
  activity at 10 µM: 82.8%
MCF-7
  activity at 10 µM: 51.6%
HS 578T
  activity at 10 µM: 71.4%
T-47D
  activity at 10 µM: 52.5%
MDA-MB-468
  activity at 10 µM: 41.3%
